PubChem BioAssay
Active and inactive are the calls of the source.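 How the source made its calls, unless noted: active means Her2 level under about 52% in both replicate screens, with viability over 70% of control (limit read from the data); inconclusive means Her2 under the limit in one screen only, or viability under 70%; inactive means Her2 level above the set limit.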

Columns and labels:
[1] = Her2 expression decrease, cell viability multiplex – SKBR3 breast tumor cells, AlphaScreen, ATP viability, primary screen (AID 461); details: SKBR3 Her2 protein level, 18-24 h, measured here: SKBR3 viability, ATP luminescence, at 10 µM;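 on Her2 level: lower value means less Her2 protein in the cells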;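 on viability: percent of carrier control wells set as 100% viability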
[2] = target: Receptor tyrosine-protein kinase erbB-2 (Homo sapiens) (UniProt P04626); experiment: as above; details: 18-24 h, at 10 µM, stronger effect = lower value
Chain of Receptor tyrosine-protein kinase erbB-2 (Homo sapiens) (P04626 whole entry, looked up): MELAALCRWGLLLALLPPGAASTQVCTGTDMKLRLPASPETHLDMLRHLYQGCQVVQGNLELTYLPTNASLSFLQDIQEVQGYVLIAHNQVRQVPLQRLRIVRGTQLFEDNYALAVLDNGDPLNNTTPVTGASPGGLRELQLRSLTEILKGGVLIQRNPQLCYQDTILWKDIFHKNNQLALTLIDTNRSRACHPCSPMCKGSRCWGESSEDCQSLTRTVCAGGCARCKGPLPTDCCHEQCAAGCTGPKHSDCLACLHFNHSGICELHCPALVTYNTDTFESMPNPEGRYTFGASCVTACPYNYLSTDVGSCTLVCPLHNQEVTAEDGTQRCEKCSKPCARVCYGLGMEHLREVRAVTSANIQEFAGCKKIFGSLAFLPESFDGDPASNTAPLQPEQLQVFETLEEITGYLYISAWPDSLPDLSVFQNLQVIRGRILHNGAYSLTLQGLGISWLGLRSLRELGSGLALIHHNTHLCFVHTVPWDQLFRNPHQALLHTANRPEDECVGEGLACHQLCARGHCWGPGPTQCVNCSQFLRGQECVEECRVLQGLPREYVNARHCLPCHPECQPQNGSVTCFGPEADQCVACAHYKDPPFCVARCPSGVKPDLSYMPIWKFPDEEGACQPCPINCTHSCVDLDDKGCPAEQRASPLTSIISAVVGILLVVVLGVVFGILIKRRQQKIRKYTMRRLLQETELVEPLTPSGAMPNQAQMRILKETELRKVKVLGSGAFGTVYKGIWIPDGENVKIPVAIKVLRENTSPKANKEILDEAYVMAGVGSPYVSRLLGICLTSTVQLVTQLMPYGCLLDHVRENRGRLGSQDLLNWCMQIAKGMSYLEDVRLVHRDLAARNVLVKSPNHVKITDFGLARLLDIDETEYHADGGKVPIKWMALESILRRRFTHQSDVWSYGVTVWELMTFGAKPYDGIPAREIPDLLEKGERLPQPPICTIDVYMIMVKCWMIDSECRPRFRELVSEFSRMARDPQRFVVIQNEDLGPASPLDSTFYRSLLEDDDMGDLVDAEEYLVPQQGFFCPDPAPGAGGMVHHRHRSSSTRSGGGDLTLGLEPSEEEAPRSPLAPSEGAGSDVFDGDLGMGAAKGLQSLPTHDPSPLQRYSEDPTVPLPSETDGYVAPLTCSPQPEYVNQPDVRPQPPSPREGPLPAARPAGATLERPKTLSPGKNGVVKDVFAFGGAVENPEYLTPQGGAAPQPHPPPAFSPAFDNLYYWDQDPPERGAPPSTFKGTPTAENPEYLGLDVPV

[3] = reduced viability of SK-BR-3 breast cancer cells – cell-based, 24 h, human, pilot screen (AID 572;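 active means viability at or below 10% of carrier control in both of two separate runs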;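 further: compound exposure lasted between 18 and 24 h rather than exactly 24 h; 100% = carrier-treated control wells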); details: SK-BR-3 viability, CellTiter-Glo luminescence, at 10 µM, stronger effect = lower value
[4] = HUVEC growth inhibition – cell-based, human, primary screen (AID 575;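 active means viability at or below 30% in both replicate assays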;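 further: 100% = median of untreated cell wells with 0.1% DMSO on each plate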); details: HUVEC proliferation, CellTiter-Glo luminescence, 72 h; at 10 µM; stronger effect = lower value
Procedure, shortened: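 Test system: primary human umbilical vein endothelial cells; medium: endothelial basal medium with 2% FBS plus growth supplements; dosing: 10 µM compound only; times: 72 h treatment at 37 °C; signal: CTG luminescence; read-out: % viability relative to median vehicle-well signal on each plate; control set: vehicle and MePR control wells; plate: 384-well, collagen-coated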

[5] = H69AR cell proliferation blockers – human, duplicate replicates, primary screen (AID 580;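 active means viability at or under a set limit in both replicates, limit being median viability minus 3 SD, cut at about 48% in these data, passing the limit was not always enough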;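 further: 100% = mean luminescence of untreated wells and 0% = no signal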); details: H69AR lung tumor cells viability, ATP luminescence, 72 h; at 10 µM; stronger effect = lower value
[6] = MRP1 drug-resistance reversers in H69AR cells – cell-based, doxorubicin co-treatment, pilot screen (AID 601;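 active means viability loss from added drug above about 55%, and viability with drug at most 40%, in both replicates, limit read from the data, passing the limit was not always enough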); details: CellTiter-Glo, 72 h, at 10 µM; for differential viability (reversal): stronger effect = higher value
[7] = yeast transport mutant growth inhibition pilot in 384-well plates, post-Golgi transport modulator project (AID 636; in the data active means inhibition above about 31%); details: absorbance 615 nm, about 18 h, stronger effect = higher value
[8] = growth suppression of yeast trafficking mutant, preliminary HTS, modulators of trafficking downstream of Golgi apparatus project, 1536-format plate, OD 615 nm (AID 637; in the data active means inhibition above about 30%); details: yeast transport mutant growth, absorbance 615 nm, 18 h; stronger effect = higher value
[9] = H69AR cells + 2 uM doxorubicin, measured here: viability with 2 uM doxorubicin, stronger effect = lower value
[10] = H69AR cells, compound alone cytotoxicity

| Compound | viability [1] [%] | Her2 level [2] | viability [3] | viability [4] | viability [5] | differential viability (reversal) ([6]; H69AR cells + 2 uM doxorubicin) | viability [6, 9] [%] | viability [6, 10] [%] | inhibition [7] | inhibition [8] |
| --- | --- | --- | --- | --- | --- | --- | --- | --- | --- | --- |
| CCN1CCN(CCCNC(=O)C2c3ccccc3C(=O)N(C)C2c2ccc(OC)cc2)CC1 (stereo not given) | 102 | 99% (inactive) | 102% (inactive) | 95.9% (inactive) | 110% (inactive) | 16.8% (inactive) | 93.2 | 110 | -1.64% (inactive) | -0.79% (inactive) |
| COc1cc(NC(=O)NC(C)(C(F)(F)F)C(F)(F)F)cc(OC)c1OC | 138 | 106% (inactive) | 138% (inactive) | 91.1% (inactive) | 99.5% (inactive) | -2.39% (inactive) | 102 | 99.5 | -4.08% (inactive) | 11.3% (inactive) |
| COc1ccc(N2CCN(CCCNC(=O)C3CCCN(S(=O)(=O)c4cnc[nH]4)C3)CC2)cc1 (stereo not given) | 95.5 | 102% (inactive) | 95.5% (inactive) | 93.4% (inactive) | 103% (inactive) | 14% (inactive) | 89 | 103 | -4% (inactive) | -4.26% (inactive) |
| CCCCc1nccn1CCn1ccnc1CCCC | 87 | 85.5% (inactive) | 87% (inactive) | 97% (inactive) | 85.8% (inactive) | -0.88% (inactive) | 86.7 | 85.8 | -3.47% (inactive) | 1.61% (inactive) |
| CCOc1ccccc1NC(=O)CN(c1ccc(C)cc1)S(=O)(=O)c1c(C)noc1C | 133 | 87% (inactive) | 133% (inactive) | 68.3% (inactive) | 81% (inactive) | -9.07% (inactive) | 90.1 | 81 | -4.46% (inactive) | 5.56% (inactive) |
| Cn1c(=O)cc(SCC(=O)N2CCOCC2)c2ccc(Cl)cc21 | 108 | 99.5% (inactive) | 108% (inactive) | 76.1% (inactive) | 93.2% (inactive) | 9.88% (inactive) | 83.3 | 93.2 | -2.37% (inactive) | -1.61% (inactive) |
| CCOc1ccc(-n2cc(C(=O)Nc3cccc(C)n3)c3cc(OC)c(OC)cc3c2=O)cc1 | 110 | 91% (inactive) | 110% (inactive) | 71.8% (inactive) | 64.4% (inactive) | -11.8% (inactive) | 76.2 | 64.4 | -5.47% (inactive) | 4.43% (inactive) |
| O=C(c1cc2ccccc2oc1=O)N1CCSC1c1ccco1 (stereo not given) | 100 | 93.5% (inactive) | 100% (inactive) | 97.5% (inactive) | 91.5% (inactive) | 6.19% (inactive) | 85.3 | 91.5 | -8.4% (inactive) | 5.74% (inactive) |
| COc1ccccc1OCC(=O)Nc1ccc(S(=O)(=O)Nc2nc(C)cc(C)n2)cc1 | 90.5 | 184% (inactive) | 90.5% (inactive) | 98.7% (inactive) | 96.3% (inactive) | 7.8% (inactive) | 88.5 | 96.3 | -3.59% (inactive) | -5.5% (inactive) |
| CCCCNC(=O)c1nc2ncc(Br)cn2n1 | 108 | 75% (inactive) | 108% (inactive) | 100% (inactive) | 85.4% (inactive) | -5.97% (inactive) | 91.4 | 85.4 | -3.51% (inactive) | -2.3% (inactive) |
| COc1ccc(CC(=O)N2CCOCC2)cc1OC | 97.5 | 99% (inactive) | 97.5% (inactive) | 102% (inactive) | 91.9% (inactive) | -2.21% (inactive) | 94.2 | 91.9 | 0.13% (inactive) | 3.28% (inactive) |
| COc1cc(CN(C)CC(=O)c2[nH]c(C)c(C(C)=O)c2C)ccc1OC(F)F | 104 | 82.5% (inactive) | 104% (inactive) | 97.3% (inactive) | 85% (inactive) | 6.44% (inactive) | 78.6 | 85 | -5.2% (inactive) | -5.08% (inactive) |
| COc1ccc(-n2c(COc3cccc(C)c3)nnc2SCC(=O)NCc2ccco2)cc1 | 126 | 91% (inactive) | 126% (inactive) | 84.4% (inactive) | 85.4% (inactive) | -10.3% (inactive) | 95.7 | 85.4 | -2.84% (inactive) | -1.43% (inactive) |
| Cc1noc(C)c1S(=O)(=O)N1CCC(C(=O)Nc2ccccn2)CC1 | 98 | 81% (inactive) | 98% (inactive) | 105% (inactive) | 89.5% (inactive) | 6.2% (inactive) | 83.3 | 89.5 | -2.11% (inactive) | 0.48% (inactive) |
| COc1ccc(N2CCN(C(c3cccc(OC)c3OC)c3nnnn3C3CCCC3)CC2)cc1 (stereo not given) | 88 | 121% (inactive) | 88% (inactive) | 94.4% (inactive) | 88.5% (inactive) | -0.405% (inactive) | 88.9 | 88.5 | 4.61% (inactive) | -2.06% (inactive) |
| Cc1ccc(C)c(N2CCN(S(=O)(=O)c3ccc4c(c3)OCCO4)CC2)c1 | 97.5 | 96.5% (inactive) | 97.5% (inactive) | 99.2% (inactive) | 106% (inactive) | 4.96% (inactive) | 101 | 106 | -4.81% (inactive) | -3.97% (inactive) |
| COc1ccc(-c2[nH]nc3c2C(c2ccccc2OC(=O)N2CCOCC2)C(C#N)=C(N)O3)cc1 (stereo not given) | 120 | 85.5% (inactive) | 120% (inactive) | 96.2% (inactive) | 88.9% (inactive) | 1.89% (inactive) | 87 | 88.9 | -1.58% (inactive) | -1.45% (inactive) |
| COc1ccc(CC(=O)NC2CCN(CC(=O)Nc3ccc4c(c3)OCCO4)CC2)cc1OC | 97.5 | 132% (inactive) | 97.5% (inactive) | 88.2% (inactive) | 106% (inactive) | 17% (inactive) | 89.1 | 106 | -2.37% (inactive) | -5.33% (inactive) |
| CNS(=O)(=O)c1cccc(C(=O)OCC(=O)c2cc(C)n(-c3ccc4c(c3)OCO4)c2C)c1 | 85.5 | 92% (inactive) | 85.5% (inactive) | 65.6% (inactive) | 88.4% (inactive) | 2.79% (inactive) | 85.6 | 88.4 | -4.42% (inactive) | 2% (inactive) |
| COc1ccc(OCCC(=O)NCc2ccccc2)cc1 | 103 | 105% (inactive) | 103% (inactive) | 95.7% (inactive) | 103% (inactive) | 19.8% (inactive) | 83.3 | 103 | -3.2% (inactive) | 2.9% (inactive) |
| COC(=O)c1ccc(-c2ccc(CNCC(O)c3ccccc3)o2)cc1 (stereo not given) | 111 | 101% (inactive) | 111% (inactive) | 88.8% (inactive) | 101% (inactive) | 8.78% (inactive) | 92.2 | 101 | -2.03% (inactive) | 1.83% (inactive) |
| CCN(CCCNC(=O)CCNC(=O)Cn1ccc2ccccc2c1=O)c1ccccc1 | 97.5 | 87.5% (inactive) | 97.5% (inactive) | 109% (inactive) | 98.3% (inactive) | 11.8% (inactive) | 86.5 | 98.3 | -5.47% (inactive) | -2.86% (inactive) |
| CCCCc1nc(NCCNC(=O)c2ccco2)c(C#N)c2c1CSC(C)(C)C2 | 84.5 | 100% (inactive) | 84.5% (inactive) | 78.7% (inactive) | 86.7% (inactive) | 15.8% (inactive) | 70.9 | 86.7 | -5.2% (inactive) | -7.38% (inactive) |
| Cc1cccc(NC(=O)COc2ccc(Br)cc2)n1 | 126 | 110% (inactive) | 126% (inactive) | 90.5% (inactive) | 99.4% (inactive) | 6.92% (inactive) | 92.4 | 99.4 | -5.19% (inactive) | 11% (inactive) |
| O=C(Cn1cnc2c(nnn2Cc2ccc(Cl)cc2)c1=O)NCC1CCCO1 (stereo not given) | 120 | 78% (inactive) | 120% (inactive) | 101% (inactive) | 106% (inactive) | 10.8% (inactive) | 94.7 | 106 | -10.1% (inactive) | -1.27% (inactive) |
| COCc1cc(C)nc(SCC(=O)Nc2cccc(C)c2C)c1C#N | 103 | 95.5% (inactive) | 103% (inactive) | 82.3% (inactive) | 94.4% (inactive) | 11.9% (inactive) | 82.5 | 94.4 | -3.16% (inactive) | -0.48% (inactive) |
| O=C(C1CCCN(S(=O)(=O)c2cccnc2)C1)N1CCN(c2ccccn2)CC1 (stereo not given) | 93.5 | 122% (inactive) | 93.5% (inactive) | 103% (inactive) | 98.7% (inactive) | 8.35% (inactive) | 90.3 | 98.7 | 0% (inactive) | -4% (inactive) |
| COc1cccc(-c2nc(CS(=O)CC(=O)NCCCOC(C)C)c(C)o2)c1 (stereo not given) | 102 | 108% (inactive) | 102% (inactive) | 118% (inactive) | 101% (inactive) | 6.34% (inactive) | 95.1 | 101 | -1.6% (inactive) | -6.94% (inactive) |
